Data: ChEMBL document CHEMBL3526062, “Role of human UDP-glucuronosyltransferases in the biotransformation of the triazoloacridinone and imidazoacridinone antitumor agents C-1305 and C-1311: highly selective substrates for UGT1A10” (Drug Metab Dispos, 2012)

Columns and labels:
[1] = target: T1, UDP-glucuronosyltransferase 1A10 (Homo sapiens, UniProt Q9HAW8); experiment: Activity of human recombinant UGT1A10 expressed in baculovirus-infected Sf9 cells assessed as glucuronidation activity per mg of protein at 100 to 200 uM after 60 mins in presence of 3 mM UDP-GlcUA; assay type: ADME; conditions: sf9, 1 h
T1 sequence (Q9HAW8 whole entry): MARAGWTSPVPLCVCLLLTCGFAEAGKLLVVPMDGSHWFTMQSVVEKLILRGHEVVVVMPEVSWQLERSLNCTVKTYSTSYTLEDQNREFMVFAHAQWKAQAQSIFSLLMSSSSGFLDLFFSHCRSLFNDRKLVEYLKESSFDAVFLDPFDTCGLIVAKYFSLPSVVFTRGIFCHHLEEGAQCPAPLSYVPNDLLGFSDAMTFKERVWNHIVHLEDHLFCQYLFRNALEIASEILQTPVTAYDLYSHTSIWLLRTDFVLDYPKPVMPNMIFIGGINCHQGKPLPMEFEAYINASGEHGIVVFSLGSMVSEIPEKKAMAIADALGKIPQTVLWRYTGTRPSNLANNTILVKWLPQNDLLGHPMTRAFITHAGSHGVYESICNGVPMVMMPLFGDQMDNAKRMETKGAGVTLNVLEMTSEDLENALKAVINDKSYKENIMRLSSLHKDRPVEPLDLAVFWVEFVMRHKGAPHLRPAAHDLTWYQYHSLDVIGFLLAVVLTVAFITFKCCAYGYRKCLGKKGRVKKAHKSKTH
Procedure, shortened: (§1)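 Screening: 5 μg recombinant UGT protein (His-tag levels normalized) in Tris-HCl pH 7.4, 5 mM MgCl2, 5 mM saccharolactone, 2% DMSO to permeabilize membranes. Substrate at 100 or 200 μM, added in water. Started with 3 mM UDP-GlcUA, 60 min at 37°C, stopped with ethanol, then centrifuged. Glucuronide quantified by reversed-phase C18 HPLC against the substrate response; triplicates.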

Liver microsome = experiment: Drug metabolism in human liver microsomes assessed as glucuronidation activity at 0.2 mM for 60 mins by ESI-MS analysis in presence of 3 mM UDP-GlcUA; assay type: ADME; conditions: 1 h, 200 µM
Procedure, shortened: (§2)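 Single-donor liver or intestinal microsomes (20 μg total protein) incubated with 0.2 mM substrate and 3 mM UDP-GlcUA for 60 min at 37°C in Tris-HCl pH 7.4, MgCl2, saccharolactone, 2% DMSO. Ethanol stop, centrifuged, HPLC analysis; triplicates.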

[2] = Drug metabolism in human intestinal microsomes assessed as glucuronidation activity at 0.2 mM for 60 mins by ESI-MS analysis in presence of 3 mM UDP-GlcUA; assay type: ADME, Intestine, Microsome; conditions: 1 h, 200 µM; procedure, shortened: as §2
[3] = target: T2, UDP-glucuronosyltransferase 1A9 (Homo sapiens, UniProt O60656); experiment: Inhibition of human recombinant UGT1A9 activity expressed in baculovirus-infected Sf9 cells; assay type: ADME
T2 sequence (O60656 whole entry): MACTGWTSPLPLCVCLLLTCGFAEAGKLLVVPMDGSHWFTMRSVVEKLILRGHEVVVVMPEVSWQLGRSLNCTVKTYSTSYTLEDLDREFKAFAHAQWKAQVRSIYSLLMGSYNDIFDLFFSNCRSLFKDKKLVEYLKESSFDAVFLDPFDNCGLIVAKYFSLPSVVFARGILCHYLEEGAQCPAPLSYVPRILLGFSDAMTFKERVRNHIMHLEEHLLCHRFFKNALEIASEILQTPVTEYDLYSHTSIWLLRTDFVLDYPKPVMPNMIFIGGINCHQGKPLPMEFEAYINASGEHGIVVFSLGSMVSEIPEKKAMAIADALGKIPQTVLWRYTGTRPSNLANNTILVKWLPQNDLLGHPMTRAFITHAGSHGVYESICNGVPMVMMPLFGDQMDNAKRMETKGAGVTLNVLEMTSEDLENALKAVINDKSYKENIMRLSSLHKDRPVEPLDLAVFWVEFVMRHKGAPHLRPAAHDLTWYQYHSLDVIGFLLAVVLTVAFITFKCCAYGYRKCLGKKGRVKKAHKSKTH

[4] = target: T3, UDP-glucuronosyltransferase 1A1 (Homo sapiens, UniProt P22309); experiment: Activity of human recombinant UGT1A1 expressed in baculovirus-infected Sf9 cells assessed as glucuronidation activity per mg of protein at 100 to 200 uM after 60 mins in presence of 3 mM UDP-GlcUA; assay type: ADME; conditions: sf9, 1 h; procedure, shortened: as §1
T3 sequence (P22309 whole entry): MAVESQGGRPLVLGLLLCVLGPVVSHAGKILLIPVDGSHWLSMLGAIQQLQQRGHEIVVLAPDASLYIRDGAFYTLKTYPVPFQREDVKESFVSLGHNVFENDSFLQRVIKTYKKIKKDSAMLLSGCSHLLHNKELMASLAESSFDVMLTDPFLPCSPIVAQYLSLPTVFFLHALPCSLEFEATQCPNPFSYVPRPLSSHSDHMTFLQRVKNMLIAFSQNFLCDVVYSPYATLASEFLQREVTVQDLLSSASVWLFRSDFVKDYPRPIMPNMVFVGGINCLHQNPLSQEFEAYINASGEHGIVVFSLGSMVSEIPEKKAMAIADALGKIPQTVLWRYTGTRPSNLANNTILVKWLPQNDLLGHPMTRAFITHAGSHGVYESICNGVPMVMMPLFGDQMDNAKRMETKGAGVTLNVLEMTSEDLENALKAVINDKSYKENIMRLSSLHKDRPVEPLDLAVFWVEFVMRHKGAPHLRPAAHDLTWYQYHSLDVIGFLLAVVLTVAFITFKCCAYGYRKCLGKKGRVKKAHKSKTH

[5] = target: T4, UDP-glucuronosyltransferase 1A8 (Homo sapiens, UniProt Q9HAW9); experiment: Activity of human recombinant UGT1A8 expressed in baculovirus-infected Sf9 cells assessed as glucuronidation activity per mg of protein at 100 to 200 uM after 60 mins in presence of 3 mM UDP-GlcUA; assay type: ADME; conditions: sf9, 1 h; procedure, shortened: as §1
T4 sequence (Q9HAW9 whole entry): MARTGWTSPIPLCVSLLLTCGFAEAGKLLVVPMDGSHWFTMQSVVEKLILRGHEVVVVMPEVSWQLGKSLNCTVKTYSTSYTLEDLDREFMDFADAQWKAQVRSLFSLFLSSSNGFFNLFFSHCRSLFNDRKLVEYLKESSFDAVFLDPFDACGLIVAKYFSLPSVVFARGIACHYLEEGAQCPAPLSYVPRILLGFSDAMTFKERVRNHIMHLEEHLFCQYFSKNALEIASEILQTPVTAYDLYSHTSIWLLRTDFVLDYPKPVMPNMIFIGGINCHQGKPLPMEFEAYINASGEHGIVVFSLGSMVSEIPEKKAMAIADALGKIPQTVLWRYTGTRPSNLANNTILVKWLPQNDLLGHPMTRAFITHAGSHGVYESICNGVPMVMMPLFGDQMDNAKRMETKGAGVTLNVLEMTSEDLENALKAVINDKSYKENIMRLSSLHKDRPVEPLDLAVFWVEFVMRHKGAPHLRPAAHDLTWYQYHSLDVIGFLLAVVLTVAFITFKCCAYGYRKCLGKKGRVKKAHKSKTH

[6] = target: T2, UDP-glucuronosyltransferase 1A9; experiment: Activity of human recombinant UGT1A9 expressed in baculovirus-infected Sf9 cells assessed as glucuronidation activity per mg of protein at 100 to 200 uM after 60 mins in presence of 3 mM UDP-GlcUA; assay type: ADME; conditions: sf9, 1 h; procedure, shortened: as §1

SMILES	Drug metabolism [1] [nmol/min/mg]	Drug metabolism (Liver microsome)	Drug metabolism [2]	Ki [3] [µM]	Drug metabolism [4] [nmol/min/mg]	Drug metabolism [5] [nmol/min/mg]	Drug metabolism [6] [nmol/min/mg]
CN(C)CCCNc1ccc2nnn3c4ccc(O)cc4c(=O)c1c23	> 0.5	metabolite_detected	metabolite_detected	1650	< 0.1	0.2	0.2
CCN(CC)CCNc1ccc2ncn3c4ccc(O)cc4c(=O)c1c23 [C-1311]	> 0.5	metabolite_detected	metabolite_detected	958	< 0.1	0.2	0.2
